# Measured values reported in ChEMBL document CHEMBL1152617, “Synthesis of 2- and 17-substituted estrone analogs and their antiproliferative structure-activity relationships compared to 2-methoxyestradiol” (Bioorg Med Chem, 2009).
# System: not listed separately
# Experiment: Antiproliferative activity against human U87MG cells by Brdu incorporation assay
# Format: functional, cell-based, U-87MG ATCC
# Settings: U-87 MG
# How it was run: (§1)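 Cells were grown in DMEM with 10% FBS, 2 mM L-glutamine and penicillin/streptomycin. They were seeded at 2000 cells/well, attached overnight, then exposed to increasing compound concentrations for 48 h. DNA synthesis was read by a colorimetric BrdU ELISA. Each condition was run in triplicate, with at least two experiments, reported as the mean ± SD of independent experiments.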
row,SMILES,IC50 [µM]
1,CN(C)c1cc2c(cc1O)CC[C@@H]1[C@@H]2CC[C@]2(C)CCC[C@@H]12.Cl,34.2
2,C[C@@]12CCC[C@H]1[C@@H]1CCc3cc(O)ccc3[C@H]1CC2,22.1
3,CCCC[C@H]1CC[C@H]2[C@@H]3CCc4cc(O)c(OC)cc4[C@H]3CC[C@]12C,21.1
4,CNc1cc2c(cc1O)CC[C@@H]1[C@@H]2CC[C@]2(C)CCC[C@@H]12,22.3
5,COc1cc2c(cc1O)CC[C@@H]1[C@@H]2CC[C@]2(C)[C@@H](NC(C)C)CC[C@@H]12,49.2
6,COc1cc2c(cc1O)CC[C@@H]1[C@@H]2CC[C@]2(C)[C@@H](O)CC[C@@H]12 [2-METHOXYESTRADIOL],8.54
7,COc1cc2c(cc1O)CC[C@@H]1[C@@H]2CC[C@]2(C)C=CC[C@@H]12,0.88

# System: PC-3
# Experiment: Antiproliferative activity against human PC3 cells by Brdu incorporation assay
# Format: functional, cell-based
# Settings: not given
# How it was run: as §1
row,SMILES,IC50 [µM]
1,CN(C)c1cc2c(cc1O)CC[C@@H]1[C@@H]2CC[C@]2(C)CCC[C@@H]12.Cl,26
2,C[C@@]12CCC[C@H]1[C@@H]1CCc3cc(O)ccc3[C@H]1CC2,22
3,CCCC[C@H]1CC[C@H]2[C@@H]3CCc4cc(O)c(OC)cc4[C@H]3CC[C@]12C,28.8
4,CNc1cc2c(cc1O)CC[C@@H]1[C@@H]2CC[C@]2(C)CCC[C@@H]12,22.8
5,COc1cc2c(cc1O)CC[C@@H]1[C@@H]2CC[C@]2(C)[C@@H](NC(C)C)CC[C@@H]12,23.4
6,COc1cc2c(cc1O)CC[C@@H]1[C@@H]2CC[C@]2(C)[C@@H](O)CC[C@@H]12 [2-METHOXYESTRADIOL],2.65
7,COc1cc2c(cc1O)CC[C@@H]1[C@@H]2CC[C@]2(C)C=CC[C@@H]12,0.62

# System: HUVEC
# Experiment: Antiangiogenic activity against HUVECs by Brdu incorporation assay
# Format: functional, cell-based
# Settings: Homo sapiens
# How it was run: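 After overnight attachment they were washed with PBS and held 24 h without growth factor (EBM, 2% FBS). They were then given increasing drug concentrations in EBM with 2% FBS plus 10 ng/mL bFGF for 48 h at 37 °C. Proliferation was read by BrdU ELISA.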
row,SMILES,IC50 [µM]
1,CC=C1CC[C@H]2[C@@H]3CCc4cc(O)c(OC)cc4[C@H]3CC[C@]12C,0.26
2,C[C@@]12CCC[C@H]1[C@@H]1CCc3cc(O)c(N=[N+]=[N-])cc3[C@H]1CC2,2.83
3,CCC=C1CC[C@H]2[C@@H]3CCc4cc(O)c(OC)cc4[C@H]3CC[C@]12C,3.23
4,C=C1CC[C@H]2[C@@H]3CCc4cc(O)c(OC)cc4[C@H]3CC[C@]12C,0.19
5,CN(C)c1cc2c(cc1O)CC[C@@H]1[C@@H]2CC[C@]2(C)CCC[C@@H]12.Cl,7.43
6,C[C@@]12CCC[C@H]1[C@@H]1CCc3cc(O)ccc3[C@H]1CC2,8.22
7,CCCC[C@H]1CC[C@H]2[C@@H]3CCc4cc(O)c(OC)cc4[C@H]3CC[C@]12C,12.6
8,CNc1cc2c(cc1O)CC[C@@H]1[C@@H]2CC[C@]2(C)CCC[C@@H]12,4.11
9,COc1cc2c(cc1O)CC[C@@H]1[C@@H]2CC[C@]2(C)[C@@H](NC(C)C)CC[C@@H]12,18.8
10,CCCC=C1CC[C@H]2[C@@H]3CCc4cc(O)c(OC)cc4[C@H]3CC[C@]12C,3.47
11,COc1cc2c(cc1O)CC[C@@H]1[C@@H]2CC[C@]2(C)C=CC[C@@H]12,0.71

# System: MCF7
# Experiment: Estrogenic activity in human MCF7 cells assessed as stimulation of cell proliferation relative to 2-methoxyestradiol
# Format: functional
# Settings: not given
# How it was run: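 MCF-7 were kept in DMEM/F12 with 10% FBS, seeded at 20–30,000 cells/well, adhered overnight and counted. After a PBS wash they were starved 3 days in phenol red-free IMEM with 2% charcoal-dextran-stripped FBS. Increasing concentrations were given, with medium renewed every 2–3 days. Cells were Coulter-counted after 8 or 10 days, in triplicate, and expressed as stimulation index relative to 2ME2 (1.00).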
row,SMILES,fold change (FC)
1,CC=C1CC[C@H]2[C@@H]3CCc4cc(O)c(OC)cc4[C@H]3CC[C@]12C,0.89
2,C[C@@]12CCC[C@H]1[C@@H]1CCc3cc(O)c(N=[N+]=[N-])cc3[C@H]1CC2,2.04
3,CCC=C1CC[C@H]2[C@@H]3CCc4cc(O)c(OC)cc4[C@H]3CC[C@]12C,0.47
4,C=C1CC[C@H]2[C@@H]3CCc4cc(O)c(OC)cc4[C@H]3CC[C@]12C,0.89
5,CN(C)c1cc2c(cc1O)CC[C@@H]1[C@@H]2CC[C@]2(C)CCC[C@@H]12.Cl,2.17
6,C[C@@]12CCC[C@H]1[C@@H]1CCc3cc(O)ccc3[C@H]1CC2,1.91
7,CCCC[C@H]1CC[C@H]2[C@@H]3CCc4cc(O)c(OC)cc4[C@H]3CC[C@]12C,0.59
8,CNc1cc2c(cc1O)CC[C@@H]1[C@@H]2CC[C@]2(C)CCC[C@@H]12,1.22
9,COc1cc2c(cc1O)CC[C@@H]1[C@@H]2CC[C@]2(C)[C@@H](NC(C)C)CC[C@@H]12,0.11
10,CCCC=C1CC[C@H]2[C@@H]3CCc4cc(O)c(OC)cc4[C@H]3CC[C@]12C,0.51
11,COc1cc2c(cc1O)CC[C@@H]1[C@@H]2CC[C@]2(C)C=CC[C@@H]12,0.3

# System: not listed separately
# Experiment: Metabolic stability in human liver microsomes assessed as compound remaining at 5 uM after 15 mins by LCMS analysis relative to 0 mins
# Format: ADME, Microsome
# Settings: read-out: Stability
# How it was run: (§2)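 Human liver microsomes were incubated in 50 mM tris pH 7.5 with 10 mM MgCl2, 2 mM UDPGA, 25 µg alamethicin/mg microsomal protein and 5 µM compound. Aliquots at 0, 15, 30 and 60 min were quenched in acetonitrile with internal standard. Samples were analysed by C18 LCMS in negative ion mode as % remaining versus 0 min. Controls were BSA without microsomes, and incubations lacking UDPGA.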
row,SMILES,"remaining at 0.25 h, 5 µM [%]"
1,CC=C1CC[C@H]2[C@@H]3CCc4cc(O)c(OC)cc4[C@H]3CC[C@]12C,75
2,C=C1CC[C@H]2[C@@H]3CCc4cc(O)c(OC)cc4[C@H]3CC[C@]12C,76
3,COc1cc2c(cc1O)CC[C@@H]1[C@@H]2CC[C@]2(C)[C@@H](O)CC[C@@H]12 [2-METHOXYESTRADIOL],58

# System: not listed separately
# Experiment: Metabolic stability in human liver microsomes assessed as compound remaining at 5 uM after 30 mins by LCMS analysis relative to 0 mins
# Format: ADME, Microsome
# Settings: read-out: Stability
# How it was run: as §2
row,SMILES,"remaining at 0.5 h, 5 µM [%]"
1,CC=C1CC[C@H]2[C@@H]3CCc4cc(O)c(OC)cc4[C@H]3CC[C@]12C,75
2,C=C1CC[C@H]2[C@@H]3CCc4cc(O)c(OC)cc4[C@H]3CC[C@]12C,67
3,COc1cc2c(cc1O)CC[C@@H]1[C@@H]2CC[C@]2(C)[C@@H](O)CC[C@@H]12 [2-METHOXYESTRADIOL],29

# System: not listed separately
# Experiment: Metabolic stability in human liver microsomes assessed as compound remaining at 5 uM after 60 mins by LCMS analysis relative to 0 mins
# Format: ADME, Microsome
# Settings: read-out: Stability
# How it was run: as §2
row,SMILES,"remaining at 1 h, 5 µM [%]"
1,CC=C1CC[C@H]2[C@@H]3CCc4cc(O)c(OC)cc4[C@H]3CC[C@]12C,0.8
2,C=C1CC[C@H]2[C@@H]3CCc4cc(O)c(OC)cc4[C@H]3CC[C@]12C,5.8
3,COc1cc2c(cc1O)CC[C@@H]1[C@@H]2CC[C@]2(C)[C@@H](O)CC[C@@H]12 [2-METHOXYESTRADIOL],9.4

# System: MDA-MB-231 (Homo sapiens)
# Experiment: Antiproliferative activity against human MDA-MB-231 cells by Brdu incorporation assay
# Settings: not given
row,SMILES,IC50 [µM]
1,CC=C1CC[C@H]2[C@@H]3CCc4cc(O)c(OC)cc4[C@H]3CC[C@]12C,0.58
2,C[C@@]12CCC[C@H]1[C@@H]1CCc3cc(O)c(N=[N+]=[N-])cc3[C@H]1CC2,7.12
3,CCC=C1CC[C@H]2[C@@H]3CCc4cc(O)c(OC)cc4[C@H]3CC[C@]12C,7.89
4,C=C1CC[C@H]2[C@@H]3CCc4cc(O)c(OC)cc4[C@H]3CC[C@]12C,0.24
5,CN(C)c1cc2c(cc1O)CC[C@@H]1[C@@H]2CC[C@]2(C)CCC[C@@H]12.Cl,39.3
6,C[C@@]12CCC[C@H]1[C@@H]1CCc3cc(O)ccc3[C@H]1CC2,41.3
7,CCCC[C@H]1CC[C@H]2[C@@H]3CCc4cc(O)c(OC)cc4[C@H]3CC[C@]12C,33.5
8,CNc1cc2c(cc1O)CC[C@@H]1[C@@H]2CC[C@]2(C)CCC[C@@H]12,26.8
9,COc1cc2c(cc1O)CC[C@@H]1[C@@H]2CC[C@]2(C)[C@@H](NC(C)C)CC[C@@H]12,17.8
10,CCCC=C1CC[C@H]2[C@@H]3CCc4cc(O)c(OC)cc4[C@H]3CC[C@]12C,14
11,COc1cc2c(cc1O)CC[C@@H]1[C@@H]2CC[C@]2(C)[C@@H](O)CC[C@@H]12 [2-METHOXYESTRADIOL],1
12,COc1cc2c(cc1O)CC[C@@H]1[C@@H]2CC[C@]2(C)C=CC[C@@H]12,0.73
